# From article PMC3983390 (Journal of medicinal chemistry, 2014)
# Like-named read-outs stand apart in the source and are kept apart here.
# Key:
# [1] = biological target: T1, hD3 receptor (Homo sapiens, UniProt P35462); details: GTPγS, compared with Emax of DA; cited from earlier work
# [2] = test system: MN9D cells; experiment: Neuroprotection against MPP+ toxicity in dopaminergic MN9D cells; assay type: cell-based, mouse; details: 1 h pretreatment, then cotreatment with 100 μM MPP+ for 24 h; MTT
# Outline: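 MN9D cells (mouse mesencephalic neuron × N18TG2 hybridoma) grown on poly-L-lysine in high-glucose DMEM with 10% serum and penicillin/streptomycin, 37 °C, 5% CO2. Seeded at 1 × 10^4 cells/well and equilibrated 40 h. Pretreated 1 h with test compound (0.001–20 μM; DMSO stock), then MPP+ added to 100 μM final for 24 h; controls 0.01% DMSO. MTT (0.5 mg/mL final) 3 h; formazan dissolved in DMSO/methanol 1:1; A570 minus A690. Three independent experiments, 4–6 replicates, mean ± SD; one-way ANOVA with Tukey vs MPP+.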
# [3] = test system: reserpine-treated rats; experiment: Reversal of reserpine-induced hypolocomotion in rats; assay type: in vivo, rat; details: for reversal of akinesia (locomotor activity) in reserpine-treated rats: i.p., in DI water, 18 h after reserpine 5 mg/kg s.c.
# Outline: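 Male Sprague–Dawley rats (220–225 g) anaesthetised with isoflurane and given reserpine 5.0 mg/kg s.c. (acetic acid diluted in 5.5% glucose) or saline 18 h beforehand. After 1 h chamber acclimatisation, test compound (in water) given i.p. at 5 μmol/kg; reference agonist given s.c. Horizontal activity counted from infrared beam breaks for 6 h in 30-min bins. n = 4; mean ± SEM; one-way ANOVA with Dunnett vs saline controls.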
# [4] = biological target: rD2L receptor (Rattus norvegicus, UniProt P61169); details: read-out: Ki (nM), rD2L [3H]spiroperidol; HEK-293 cells; from previous ref 44; cited from earlier work
# [5] = biological target: T2, hD2 receptor (Homo sapiens, UniProt P14416); details: GTPγS, compared with Emax of DA; cited from earlier work
# [6] = test system: 6-OHDA lesioned rats; experiment: In vivo rotational experiment with 6-OHDA unilaterally lesioned rats; set-up: species or system rat; details: for rotational activity in 6-OHDA lesioned rats / duration of rotation / total number of rotations: i.p.
# Outline: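 Rats (290–320 g) with a unilateral 6-OHDA lesion of the left medial forebrain bundle. Lesion confirmed by apomorphine challenges, including 0.05 mg/kg at 21 days post-lesion with contralateral rotations counted for 30 min. Test compound given i.p. at 5 or 10 μmol/kg; controls were vehicle and apomorphine reference. Contralateral (clockwise) rotations counted in harnessed rotometry chambers from dosing, in 30-min bins, over 7–12 h.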
# [7] = biological target: rD3 receptor (Rattus norvegicus, UniProt P19020); details: read-out: Ki (nM), rD3 [3H]spiroperidol; HEK-293 cells; from previous ref 44; cited from earlier work
# [8] = biological target: T1, hD3 receptor; experiment: Stimulation of [35S]GTPγS binding to hD3 receptors expressed in CHO cells; assay type: biochemical; details: for agonist type at D3 receptor: GTPγS, compared with Emax of DA
# [9] = biological target: T2, hD2 receptor; experiment: Stimulation of [35S]GTPγS binding to hD2 receptors expressed in CHO cells; assay type: biochemical; details: compared with Emax of DA
# [10] = DPPH radical scavenging assay; details: 20 to 250 μM drug, 200 μM DPPH, methanol, 30 °C, 25 min; Figure 2
# Outline: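 Test compound in methanol as 20–250 μM solutions (before mixing), combined 1:1 with 200 μM methanolic DPPH. Plate shaken at 30 °C for 25 min. Controls were methanol plus DPPH, with methanol alone as background and ascorbic acid as standard. Absorbance read at 517 nm. % scavenging = (A control − A sample)/A control × 100.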
# T1 sequence (P35462 whole entry): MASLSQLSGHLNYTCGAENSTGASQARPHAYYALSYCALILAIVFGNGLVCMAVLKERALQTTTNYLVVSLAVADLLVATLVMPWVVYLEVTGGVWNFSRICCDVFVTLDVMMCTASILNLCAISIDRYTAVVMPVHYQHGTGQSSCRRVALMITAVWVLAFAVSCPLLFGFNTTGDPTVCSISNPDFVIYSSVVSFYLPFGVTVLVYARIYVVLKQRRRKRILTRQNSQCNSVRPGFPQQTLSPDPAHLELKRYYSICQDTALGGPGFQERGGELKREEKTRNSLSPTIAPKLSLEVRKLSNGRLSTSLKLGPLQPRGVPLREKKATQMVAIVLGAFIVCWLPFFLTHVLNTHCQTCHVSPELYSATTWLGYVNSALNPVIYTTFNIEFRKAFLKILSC
# T2 sequence (P14416 whole entry): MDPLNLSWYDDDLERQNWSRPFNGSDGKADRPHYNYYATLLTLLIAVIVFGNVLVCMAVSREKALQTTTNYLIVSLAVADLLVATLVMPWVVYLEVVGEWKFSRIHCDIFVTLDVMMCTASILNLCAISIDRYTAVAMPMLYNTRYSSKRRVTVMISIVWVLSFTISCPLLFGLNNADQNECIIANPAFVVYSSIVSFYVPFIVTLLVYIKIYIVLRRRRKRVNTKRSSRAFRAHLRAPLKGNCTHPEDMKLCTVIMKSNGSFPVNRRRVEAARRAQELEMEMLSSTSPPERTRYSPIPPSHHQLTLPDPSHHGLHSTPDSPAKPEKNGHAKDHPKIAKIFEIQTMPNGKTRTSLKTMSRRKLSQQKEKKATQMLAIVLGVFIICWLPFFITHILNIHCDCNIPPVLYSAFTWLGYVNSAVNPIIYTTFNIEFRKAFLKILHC
# Chain of rD3 receptor (P19020 whole entry): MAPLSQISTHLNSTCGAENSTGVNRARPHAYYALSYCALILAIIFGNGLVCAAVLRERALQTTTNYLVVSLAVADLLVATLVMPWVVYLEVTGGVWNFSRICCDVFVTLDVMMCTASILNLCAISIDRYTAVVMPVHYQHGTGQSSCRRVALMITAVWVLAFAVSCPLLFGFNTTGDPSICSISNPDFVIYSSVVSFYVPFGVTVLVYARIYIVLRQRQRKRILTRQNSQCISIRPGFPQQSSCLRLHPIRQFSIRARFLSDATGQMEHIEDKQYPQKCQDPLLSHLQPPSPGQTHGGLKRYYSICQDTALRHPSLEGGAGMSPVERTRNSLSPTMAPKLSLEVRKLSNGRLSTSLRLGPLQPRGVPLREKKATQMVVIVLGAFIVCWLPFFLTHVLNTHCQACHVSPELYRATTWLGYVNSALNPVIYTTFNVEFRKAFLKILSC
# Chain of rD2L receptor (P61169 whole entry): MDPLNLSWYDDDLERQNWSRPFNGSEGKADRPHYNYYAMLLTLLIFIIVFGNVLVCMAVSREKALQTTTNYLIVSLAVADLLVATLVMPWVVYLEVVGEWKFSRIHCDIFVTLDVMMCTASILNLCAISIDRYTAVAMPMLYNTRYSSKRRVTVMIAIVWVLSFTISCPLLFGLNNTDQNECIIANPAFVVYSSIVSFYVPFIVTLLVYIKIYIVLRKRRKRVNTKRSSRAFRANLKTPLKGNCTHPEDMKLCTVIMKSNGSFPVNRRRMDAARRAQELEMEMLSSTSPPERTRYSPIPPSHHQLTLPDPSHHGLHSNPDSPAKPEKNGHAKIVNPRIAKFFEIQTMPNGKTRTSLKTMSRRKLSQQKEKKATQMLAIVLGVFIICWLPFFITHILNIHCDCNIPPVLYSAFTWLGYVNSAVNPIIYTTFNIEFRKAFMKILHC
smiles,measurement,setting,value
"CCCN(CCN1CCN(c2ccc(-c3ccccc3)cc2)CC1)[C@H]1CCc2nc(N)sc2C1 [Compound 1a, (−)-N6-(2-(4-(Biphenyl-4-yl)piperazin-1-yl)-ethyl)-N6-propyl-4,5,6,7-tetrahydrobenzo[d]thiazole-2,6-diamine]",agonist type at D3 receptor,[1],full agonist
same,protection of MN9D cells from MPP+ induced toxicity,[2],able to protect the MN9D cells in a dose-dependent manner
same,reversal of akinesia (locomotor activity) in reserpine-treated rats,[3]; 5 μmol/kg,failed to produce any significant effect in reversing akinesia
same,reversal of akinesia in reserpine-treated rats,"[3]; dissolved in 10% beta-hydroxy cyclodextrin solution, 5 μmol/kg i.p.",more effective
same,Ki,[4],186 ± 34 nM
same,agonist type at D2 receptor,[5],full agonist
same,rotational activity in 6-OHDA lesioned rats,[6],failed to show any in vivo activity
same,Ki,[7],2.1 ± 0.34 nM
"CCCN(CCN1CCN(c2ccc(-c3cccc(O)c3)cc2)CC1)[C@H]1CCc2nc(N)sc2C1 [Compound (−)-9b, (S)-4′-(4-(2-((2-Amino-4,5,6,7-tetrahydrobenzo[d]thiazol-6-yl)(propyl)amino)ethyl)piperazin-1-yl)biphenyl-3-ol]",increase in D3 functional potency in comparison to 1a,[8]; GTPγS EC50,15 fold
same,increase in functional selectivity (D2/D3) in comparison to 1a,[8]; GTPγS EC50 ratio,7 fold
same,agonist type at D3 receptor,[8],full agonist
same,protection of MN9D cells from MPP+ induced toxicity,[2],able to protect the MN9D cells in a dose-dependent manner
same,reversal of akinesia (locomotor activity) in reserpine-treated rats,[3]; 5 μmol/kg,highly efficacious in reversing akinesia
same,duration of rotation,[6]; 5 μmol/kg,more than 7 h
same,total number of rotations,[6]; 5 μmol/kg,1839 rotations
same,duration of rotation,[6]; 10 μmol/kg,more than 10 h
same,total number of rotations,[6]; 10 μmol/kg,2653 rotations
same,rotational activity in 6-OHDA lesioned rats,[6],produced potent rotational activity in a dose-dependent manner
same,agonist type at D2 receptor,[9],full agonist
"CCCN(CCC)CCc1cccc2c1CC(=O)N2 [ropinirole, Ropinirole, reference compound]",duration of action in reserpine-treated rats,"[3]; 5 μmol/kg, s.c., compared to the test compounds",much shorter duration of action
same,DPPH radical scavenging (antioxidant) activity,[10],poor activity
same,duration of action in 6-OHDA lesioned rats,[6]; 10 μmol/kg,much shorter duration of action
"CCCN(CCN1CCN(c2ccc(-c3cccc(O)c3)cc2)CC1)[C@H]1CCc2c(O)cccc2C1 [(−)-11, (S)-6-((2-(4-(3′-Hydroxybiphenyl-4-yl)piperazin-1-yl)ethyl)-(propyl)amino)-5,6,7,8-tetrahydronaphthalen-1-ol]",DPPH radical scavenging (antioxidant) activity,[10],less antioxidant activity in this assay than (−)-9b
"CCCN(CCN1CCN(c2ccc(-c3cccc(OC)c3)cc2)CC1)[C@H]1CCc2nc(N)sc2C1 [Compound (−)-8b, (S)-N6-(2-(4-(3′-Methoxybiphenyl-4-yl)piperazin-1-yl)ethyl)-N6-propyl-4,5,6,7-tetrahydrobenzo[d]thiazole-2,6-diamine]",less potent at D3 receptor in comparison to 1a,[8]; GTPγS EC50,2 fold
same,agonist type at D3 receptor,[8],partial agonist
same,protection of MN9D cells from MPP+ induced toxicity,[2],did not show any neuroprotection
same,reversal of akinesia (locomotor activity) in reserpine-treated rats,[3]; 5 μmol/kg,highly efficacious in reversing akinesia
same,duration of rotation,[6]; 5 μmol/kg,more than 7 h
same,total number of rotations,[6]; 5 μmol/kg,3333 rotations
same,duration of rotation,[6]; 10 μmol/kg,more than 10 h
same,total number of rotations,[6]; 10 μmol/kg,5866 rotations
same,rotational activity in 6-OHDA lesioned rats,[6],produced potent rotational activity in a dose-dependent manner
same,agonist type at D2 receptor,[9],full agonist
"CN1CCc2cccc3c2[C@H]1Cc1ccc(O)c(O)c1-3 [apomorphine, reference compound]",average contralateral rotation,"[6]; apomorphine 0.05 mg/kg, 21 days postlesion, recorded for 30 min",> 250
O=C1O[C@H]([C@@H](O)CO)C(O)=C1O [ascorbic acid],DPPH radical scavenging (antioxidant) activity,[10],inhibited DPPH radical activity dose dependently
